One assay addresses Cystic fibrosis transmembrane conductance regulator (Homo sapiens, UniProt P13569, F508DEL). Description: (§1) Activity of human CFTR F508 deletion mutant expressed in FRT cells assessed as potentiation of genistein-induced iodine ion influx after 24 hrs by YFP-H148Q/I152L fluorescent quenching assay.
Details: not given; call rule not given here
In kind it is cell-based. In outline:
(§2)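 FRT cells co-expressing human ΔF508-CFTR and the iodide-sensitive YFP-H148Q/I152L sensor were incubated 24 h with each compound. Iodide influx, used as a chloride surrogate, was then read from the kinetics of YFP quenching after iodide addition, with cells stimulated by a cAMP agonist plus genistein. Corrector activity was derived from influx versus concentration data.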
Chain of Cystic fibrosis transmembrane conductance regulator (Homo sapiens, UniProt P13569) (P13569 as listed by the source): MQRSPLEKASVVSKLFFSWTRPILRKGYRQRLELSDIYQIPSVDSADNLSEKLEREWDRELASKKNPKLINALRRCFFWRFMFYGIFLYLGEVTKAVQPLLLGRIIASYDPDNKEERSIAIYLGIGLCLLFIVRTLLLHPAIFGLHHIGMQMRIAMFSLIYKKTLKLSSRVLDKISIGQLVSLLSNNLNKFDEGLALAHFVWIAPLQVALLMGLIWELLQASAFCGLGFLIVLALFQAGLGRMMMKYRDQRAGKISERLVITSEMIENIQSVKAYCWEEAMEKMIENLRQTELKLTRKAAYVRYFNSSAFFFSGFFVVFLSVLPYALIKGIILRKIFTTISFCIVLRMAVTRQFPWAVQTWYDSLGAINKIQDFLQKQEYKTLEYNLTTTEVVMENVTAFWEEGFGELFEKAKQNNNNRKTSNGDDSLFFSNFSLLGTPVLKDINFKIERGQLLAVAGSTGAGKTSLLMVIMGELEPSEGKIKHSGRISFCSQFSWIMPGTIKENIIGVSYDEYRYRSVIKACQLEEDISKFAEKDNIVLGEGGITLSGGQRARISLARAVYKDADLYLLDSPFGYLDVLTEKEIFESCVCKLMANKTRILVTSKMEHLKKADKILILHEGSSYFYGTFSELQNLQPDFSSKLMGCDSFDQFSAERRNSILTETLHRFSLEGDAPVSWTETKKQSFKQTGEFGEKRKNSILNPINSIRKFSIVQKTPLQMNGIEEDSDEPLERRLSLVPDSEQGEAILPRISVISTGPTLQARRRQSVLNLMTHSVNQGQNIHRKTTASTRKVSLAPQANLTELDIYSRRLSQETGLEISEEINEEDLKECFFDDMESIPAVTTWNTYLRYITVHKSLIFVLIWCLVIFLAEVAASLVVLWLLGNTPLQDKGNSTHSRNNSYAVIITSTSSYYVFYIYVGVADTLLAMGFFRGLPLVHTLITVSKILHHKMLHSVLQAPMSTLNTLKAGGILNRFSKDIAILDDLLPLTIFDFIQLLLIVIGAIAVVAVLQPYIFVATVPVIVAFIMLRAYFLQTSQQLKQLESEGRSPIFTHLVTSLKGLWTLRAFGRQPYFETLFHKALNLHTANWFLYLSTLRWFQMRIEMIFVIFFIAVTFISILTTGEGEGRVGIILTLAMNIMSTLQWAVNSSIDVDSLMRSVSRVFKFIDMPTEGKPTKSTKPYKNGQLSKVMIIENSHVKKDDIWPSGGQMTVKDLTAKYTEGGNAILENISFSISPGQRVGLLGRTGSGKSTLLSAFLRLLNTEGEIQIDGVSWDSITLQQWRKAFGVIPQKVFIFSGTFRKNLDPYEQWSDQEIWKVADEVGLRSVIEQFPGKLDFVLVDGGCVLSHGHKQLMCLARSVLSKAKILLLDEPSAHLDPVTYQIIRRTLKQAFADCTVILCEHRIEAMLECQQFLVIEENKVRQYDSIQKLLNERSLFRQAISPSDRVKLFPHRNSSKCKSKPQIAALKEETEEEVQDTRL
Chain of Cystic fibrosis transmembrane conductance regulator (Homo sapiens, UniProt P13569, F508DEL) (P13569 as listed by the source): as above
On to `COc1ccc(Cl)cc1Nc1ncc(-c2sc(NC(=O)C(C)(C)C)nc2C)o1`, for which the EC50 was 740 nM. For `COc1ccc(Cl)cc1Nc1nc(-c2nnc(NC(=O)C(C)(C)C)o2)cs1`, the EC50 is 590 nM.

On to `COc1ccc(Cl)cc1Nc1nnc(-c2csc(NC(=O)C(C)(C)C)n2)o1`, for which the EC50 stood at 660 nM. Same read-out and setting: the result for `COc1ccc(Cl)cc1Nc1nc(-c2sc(NC(=O)C(C)(C)C)nc2C)cs1` reads 870 nM.

A further assay deals with Cystic fibrosis transmembrane conductance regulator (Homo sapiens, UniProt P13569). The description is as §1. Format: cell-based. The settings on record: frt. In outline:
as §2
In the case of `COc1ccc(Cl)cc1-n1cc(-c2sc(NC(=O)C(C)(C)C)nc2C)[nH]c1=O`, the EC50 entry is reported as “Not Active”.

On to `COc1ccc(Cl)cc1Nc1nnc(-c2csc(NC(=O)C(C)(C)C)n2)s1`, for which the EC50 result is reported as “Not Active”. Still for that read-out and setting: the value for `COc1ccc(Cl)cc1Nc1nc(C)c(-c2csc(NC(=O)C(C)(C)C)n2)s1` was “Not Active”.

Broadly, the EC50 is the concentration needed to bring the measured effect to its halfway point.

The values are drawn from ChEMBL document CHEMBL3352347, “ΔF508-CFTR correctors: synthesis and evaluation of thiazole-tethered imidazolones, oxazoles, oxadiazoles, and thiadiazoles” (Bioorg Med Chem Lett, 2014).
